Sampled rows, rich in hits. Any-hit rate of the full collection: about 2.9%.
hiPSC survival = enhancers of single-cell hiPSC survival, primary screen, ATPlite luminescence; 100% = ROCK inhibitor wells, 0% = DMSO; actives 0.044% (n = 360,000); survival enhancement, % at 20 µM; AID 602274, 2012; in the data active means survival enhancement above about 18%;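 further: cells exposed to compounds for 16 hours before the ATP read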
PG9 binder = binders of HIV-1 gp120 antibody PG9, primary screen, biochemical, TR-FRET. HIV-1 gp120 / PG9 antibody interaction. TR-FRET gp120-PG9 antibody binding. inhibition, % at 6.7 µM. actives 0.43% (n = 360,000); in the data active means inhibition above about 8.5%
T cruzi repl = inhibitors of intracellular T. cruzi growth, primary screen, luminescence, NIH3T3 host cells; inhibition, % (test concentration not listed); actives 1.4% (n = 300,000); T. cruzi beta-gal in NIH3T3, 90 h;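 active means mean inhibition across valid replicates above about 55%, limit read from the data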;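 further: signal also drops with host cell toxicity which is not excluded here; 0% = plate median of DMSO wells and 100% = zero luminescence signal; higher percent means less beta-gal luminescence so fewer parasites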
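Incubation – ≥90 h infection period, 3 h prior cell attachment · System – NIH/3T3 fibroblasts plus reporter T. cruzi · Doses – compound pinned at 50 nL/well, DMSO · Read-out basis – percent inhibition of parasite-derived β-gal signal · Signal – luminescent β-galactosidase signal after 60 min lysis · Also added – 5000 T. cruzi trypomastigotes/well · Medium – Low-serum DMEM with 2% FBS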
NR1D1 modulator = modulators of Rev-erb alpha DNA binding, primary screen, biochemical, FITC-DNA, fluorescence polarization, uHTS. Rev-erbα–FITC-DNA binding, 90 min. activity, % at 10 µM. actives 0.79% (n = 370,000);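 active means activity above about 14%, limit read from the data; passing the limit was not always enough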;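 further: 0% = DMSO wells with 35 nM protein and 100% = DMSO wells with 750 nM protein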
Target sequence (P20393 whole entry, looked up): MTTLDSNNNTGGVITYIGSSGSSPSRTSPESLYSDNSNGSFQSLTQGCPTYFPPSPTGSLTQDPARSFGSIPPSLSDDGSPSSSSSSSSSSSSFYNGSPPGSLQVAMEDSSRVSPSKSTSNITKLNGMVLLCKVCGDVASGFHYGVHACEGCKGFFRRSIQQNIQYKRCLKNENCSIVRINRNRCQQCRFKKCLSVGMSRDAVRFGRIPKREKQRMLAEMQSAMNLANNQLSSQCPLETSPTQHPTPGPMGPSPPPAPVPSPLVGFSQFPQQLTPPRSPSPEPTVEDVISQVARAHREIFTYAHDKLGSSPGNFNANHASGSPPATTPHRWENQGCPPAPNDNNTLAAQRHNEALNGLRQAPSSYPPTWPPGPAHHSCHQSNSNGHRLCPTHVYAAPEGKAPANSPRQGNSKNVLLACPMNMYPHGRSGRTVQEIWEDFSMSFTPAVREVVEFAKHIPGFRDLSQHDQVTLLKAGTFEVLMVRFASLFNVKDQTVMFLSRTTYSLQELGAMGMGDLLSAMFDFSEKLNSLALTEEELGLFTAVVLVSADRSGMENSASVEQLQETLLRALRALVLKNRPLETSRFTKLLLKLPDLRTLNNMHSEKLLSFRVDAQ
beta cell repl = inducers of MIN6 beta-cell proliferation, primary screen, ATP luminescence, uHTS. MIN6 cells proliferation, ATPlite luminescence, 48 h; cells starved in 0.2% serum; 100% = growth in 10% serum. proliferation, % at 10 µM. actives 0.29% (n = 330,000). AID 2380, 2010;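 active means compounds whose signal lies at least 3.5 SD above the mean of all wells on their plate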;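 further: 0% = DMSO-treated cells in low-serum medium and 100% = 10% serum control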
H9c2 TAG inh = inhibitors of triacylglycerol accumulation, primary screen, cell-based, uHTS, fluorescence, H9c2; inhibition, % at 12.5 µM; H9c2 cells, Nile Red lipid (TAG) fluorescence; cells loaded with 200 µM oleic acid; actives 0.66% (n = 230,000); AID 651582, 2012;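 active means pattern-corrected inhibition of lipid staining of at least 50% with the nuclear-stain viability signal not falling by more than 50%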;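 further: 0% = DMSO wells and 100% = triacsin C control wells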
NR1D1 mod conf = modulators of Rev-erb alpha DNA binding, confirmation, biochemical, FITC-DNA, fluorescence polarization, single point | activation, % at 25 µM | AID 1259319, 2017 | actives 61% (n = 3,000) | 90 min | shares compounds with NR1D1 modulator;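 active means activation at or above a set limit, or at least 3 SD above the negative control mean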;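 further: 0% = 35 nM protein with DMSO and 100% = 750 nM protein high control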
RORg counter = modulation of RORgamma DNA binding, dose response, counter-screen for Rev-erb alpha modulator project, biochemical, fluorescence polarization, FITC-DNA. AID 1259320, 2017. shares compounds with NR1D1 modulator. purified RORgamma protein-FITC-DNA binding. actives 8% (n = 910). IC50, µM;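 active means Compounds whose fitted half-maximal concentration for disrupting protein-DNA binding is below 10 micromolar; the record names Rev-erb in its text, so the target is in doubt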
Active calls of the source: *; . = no result given.

SMILES	hiPSC survival	PG9 binder	T cruzi repl	NR1D1 modulator	beta cell repl	H9c2 TAG inh	NR1D1 mod conf	others
S=c1[nH]ccn1Cc1ccccc1	-0.1	-0.3	-12.1	6.9	-3.3	-2.7	.
COc1ccccc1Nc1nc2cc(C)ccc2cc1C#N	0.0	-0.3	4.1	95.7*	-2.8	0.0	12.8
COC(=O)Cn1cc(/C=C/c2cc[n+](C)cc2)c2ccccc21	-0.4	-2.6	-4.5	54.9*	-1.6	-6.7	63.3*	RORg counter=>40
Cc1cc(NC(=O)CSc2nc3cc(C)c(C)cc3cc2C)no1	-0.2	-2.1	-14.7	85.4*	2.6	.	47.8*	RORg counter=>40
Nc1c2c(=O)oc(-c3ccccc3)cc2nn1-c1ccccc1	-0.1	1.2	2.5	-2.3	-3.5	10.3	.
COc1ccc(N(C(=O)c2snc(C(N)=O)c2N)C(C(=O)NCc2ccccc2)c2ccc(O)cc2)cc1OC (stereo unspecified)	-0.2	0.0	2.1	6.0	-2.4	.	.
O=C(NC1CCCCCCC1)C1c2ccccc2C(=O)N1Cc1ccco1 (stereo unspecified)	-1.8	-2.0	-16.9	-0.6	4.3	.	.
O=[N+]([O-])c1ccc(N(c2ccccc2)c2ccccc2)cc1	-2.8	6.4	38.8	44.4*	-5.4	.	35.3*	RORg counter=>40
Cc1ccc(CN2C(=O)CN(S(C)(=O)=O)CC2(C)C(=O)NC(C)C)cc1 (stereo unspecified)	.	4.5	.	-11.8	.	.	.
CCOc1ccc(NC(=O)c2ccc(OC)cc2)cc1	2.8	0.9	-0.7	4.2	-1.4	-8.8	.
c1ccc(-c2nc3ccccn3c2NC2CCCC2)nc1	0.0	-2.5	-13.3	0.4	-1.3	.	.
COc1cc2c(c(OC)c1OC)[C@@]1(c3ccccc3)CCCCC[C@H]1[C@@H]2NC(=O)C(F)(F)F	.	-2.4	.	13.1*	.	.	5.7
COC(=O)Cn1c(C)c(/C=C/c2cc[n+](C)cc2)c2ccccc21	-0.3	-9.6	10.5	154.1*	-0.5	.	113.7*	RORg counter=>40
CC(NC(=O)c1ccccc1NC(=O)c1ccco1)c1ccccc1 (stereo unspecified)	2.2	1.1	-8.7	21.0*	4.6	.	21.7*
CCOC(=O)c1sc(NC(=O)c2ccccc2OCC)nc1C	-0.8	-1.2	1.9	35.9*	2.1	-0.2	3.9
C=CCN1C(=O)/C(=C2/Sc3ccc(OC)cc3N2C)SC1=NCc1ccccc1	-0.4	-1.5	0.7	55.2*	-2.3	-5.3	47.1*	RORg counter=>40
O=C(CC(=O)Nc1cccnc1)Nc1cccnc1	-0.5	-0.9	-12.2	-0.3	-2.0	.	.
Cc1cc2cc3c(cc2nc1SCC(=O)Nc1ccccc1)CCC3	-0.7	-0.9	-8.9	33.2*	-1.7	.	15.4
CCSc1nnc(-c2ccc(Cl)cc2)c2ccccc12	-0.3	1.1	11.5	239.1*	6.4	-30.1	288.7*	RORg counter=>40
Cc1ccc(S(=O)(=O)CC(=O)Nc2ccc(S(=O)(=O)Nc3ccccn3)cc2)cc1	0.2	1.8	-12.5	2.7	4.2	6.0	.
CCCOc1ccc(C2C(C(=O)c3cc4ccccc4o3)=C(O)C(=O)N2c2cc(C)on2)cc1 (stereo unspecified)	0.0	6.4	3.5	-6.1	-2.9	.	.
O=c1ccsc2ccccc12	10.1	-0.5	.	1.8	.	7.4	.
C=CCSc1nc(N)c(C(=O)Nc2ccccc2)cc1C#N	-4.2	3.6	-8.6	9.7	-4.1	16.7	.
Cc1cc(C)n(-c2cc(N3CCOCC3)nc(-c3ccccc3)n2)n1	-0.4	2.7	44.1	18.3*	-1.4	.	24.4*

Compound activity: PubChem BioAssay, several laboratories
